A value given as a limit tells only on which side of the number the result lay.

The target of assay [1] is Cyclin-dependent kinase 2/cyclin E1 (Homo sapiens, UniProt P24941). Kind of assay: Inhibition of human recombinant CDK2/GST-tagged cyclin E expressed in baculovirus infected insect cells assessed as inhibition of 6XHis-tagged retinoblastoma protein (386 to 928) phosphorylation after 30 mins by scintillation counting analysis in presence of [gamma-33P]-ATP. In a few lines: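 CDK2 activity was measured as phosphorylation of a 6-histidine-tagged truncated retinoblastoma protein (amino acids 386–928) using [γ-33P]ATP.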

The target of assay [2] is T1, Mitogen-activated protein kinase 15 (Homo sapiens) (UniProt Q8TD08).
T1 sequence (whole entry): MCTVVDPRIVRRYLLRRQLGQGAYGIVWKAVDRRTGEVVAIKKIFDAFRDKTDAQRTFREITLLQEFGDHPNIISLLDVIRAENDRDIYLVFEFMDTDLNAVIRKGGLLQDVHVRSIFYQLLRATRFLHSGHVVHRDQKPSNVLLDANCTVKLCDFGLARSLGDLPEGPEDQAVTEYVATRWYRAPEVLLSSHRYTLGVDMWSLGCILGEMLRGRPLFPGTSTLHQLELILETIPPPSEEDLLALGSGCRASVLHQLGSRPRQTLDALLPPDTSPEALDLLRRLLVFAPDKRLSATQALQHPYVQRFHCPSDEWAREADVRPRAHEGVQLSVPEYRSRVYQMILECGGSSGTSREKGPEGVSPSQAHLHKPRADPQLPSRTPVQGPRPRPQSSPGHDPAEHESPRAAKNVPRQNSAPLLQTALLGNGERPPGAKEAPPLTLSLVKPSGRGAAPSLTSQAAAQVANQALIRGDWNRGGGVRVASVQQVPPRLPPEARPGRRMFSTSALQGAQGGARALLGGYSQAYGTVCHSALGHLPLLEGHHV
In words: Competitive binding affinity to ERK8 (unknown origin) at 10 uM in presence of ATP relative to control.

Assay [3] concerns the target Mitogen-activated protein kinase 7 (Homo sapiens, UniProt Q13164). Kind of assay: Competitive binding affinity to ERK5 (unknown origin) at 10 uM in presence of ATP relative to control.
The target in assay [4] is Serine/threonine-protein kinase 32C (Homo sapiens) (UniProt Q86UX6). Kind of assay: Competitive binding affinity to YANK3 (unknown origin) at 10 uM in presence of ATP relative to control.
Assay [5] deals with Fibroblast growth factor receptor 4 (Homo sapiens) (UniProt P22455). Kind of assay: Competitive binding affinity to FGFR4 (unknown origin) at 10 uM in presence of ATP relative to control. The method in brief:
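In vitro ATP-site competition binding assay, part of profiling against a diverse panel of 128 kinases. Each compound was tested at a single concentration of 10 µM. Kinome selectivity was summarized as S15 selectivity scores.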

For assay [6], the target named is T2, Serine/threonine-protein kinase tousled-like 1 (Homo sapiens) (UniProt Q9UKI8).
T2 sequence (whole entry): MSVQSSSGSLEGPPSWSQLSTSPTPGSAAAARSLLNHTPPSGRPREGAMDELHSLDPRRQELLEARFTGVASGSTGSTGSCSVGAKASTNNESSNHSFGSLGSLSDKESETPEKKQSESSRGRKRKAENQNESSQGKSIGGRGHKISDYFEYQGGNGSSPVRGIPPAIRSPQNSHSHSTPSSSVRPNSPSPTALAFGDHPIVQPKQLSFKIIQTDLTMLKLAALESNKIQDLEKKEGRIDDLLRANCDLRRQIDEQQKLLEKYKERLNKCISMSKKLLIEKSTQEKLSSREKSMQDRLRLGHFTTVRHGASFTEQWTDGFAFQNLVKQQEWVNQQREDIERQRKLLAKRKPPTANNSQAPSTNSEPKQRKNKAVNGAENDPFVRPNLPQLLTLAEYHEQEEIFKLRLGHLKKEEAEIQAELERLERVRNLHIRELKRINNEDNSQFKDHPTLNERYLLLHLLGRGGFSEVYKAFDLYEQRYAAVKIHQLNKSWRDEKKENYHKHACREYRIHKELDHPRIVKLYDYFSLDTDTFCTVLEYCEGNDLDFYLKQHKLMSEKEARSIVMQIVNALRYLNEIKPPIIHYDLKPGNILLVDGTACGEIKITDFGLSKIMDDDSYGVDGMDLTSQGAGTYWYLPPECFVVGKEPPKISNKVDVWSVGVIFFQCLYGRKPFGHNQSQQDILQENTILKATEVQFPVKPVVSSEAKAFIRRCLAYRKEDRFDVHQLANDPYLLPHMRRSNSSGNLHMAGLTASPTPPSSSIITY
In words: Competitive binding affinity to TLK1 (unknown origin) at 10 uM in presence of ATP relative to control.

Assay [7] addresses Cyclin-dependent kinase 18 (Homo sapiens) (UniProt Q07002). Kind of assay: Competitive binding affinity to PCTK3 (unknown origin) at 10 uM in presence of ATP relative to control.
Assay [8] concerns the target T3, Serine/threonine-protein kinase D3 (Homo sapiens) (UniProt O94806).
T3 sequence (whole entry): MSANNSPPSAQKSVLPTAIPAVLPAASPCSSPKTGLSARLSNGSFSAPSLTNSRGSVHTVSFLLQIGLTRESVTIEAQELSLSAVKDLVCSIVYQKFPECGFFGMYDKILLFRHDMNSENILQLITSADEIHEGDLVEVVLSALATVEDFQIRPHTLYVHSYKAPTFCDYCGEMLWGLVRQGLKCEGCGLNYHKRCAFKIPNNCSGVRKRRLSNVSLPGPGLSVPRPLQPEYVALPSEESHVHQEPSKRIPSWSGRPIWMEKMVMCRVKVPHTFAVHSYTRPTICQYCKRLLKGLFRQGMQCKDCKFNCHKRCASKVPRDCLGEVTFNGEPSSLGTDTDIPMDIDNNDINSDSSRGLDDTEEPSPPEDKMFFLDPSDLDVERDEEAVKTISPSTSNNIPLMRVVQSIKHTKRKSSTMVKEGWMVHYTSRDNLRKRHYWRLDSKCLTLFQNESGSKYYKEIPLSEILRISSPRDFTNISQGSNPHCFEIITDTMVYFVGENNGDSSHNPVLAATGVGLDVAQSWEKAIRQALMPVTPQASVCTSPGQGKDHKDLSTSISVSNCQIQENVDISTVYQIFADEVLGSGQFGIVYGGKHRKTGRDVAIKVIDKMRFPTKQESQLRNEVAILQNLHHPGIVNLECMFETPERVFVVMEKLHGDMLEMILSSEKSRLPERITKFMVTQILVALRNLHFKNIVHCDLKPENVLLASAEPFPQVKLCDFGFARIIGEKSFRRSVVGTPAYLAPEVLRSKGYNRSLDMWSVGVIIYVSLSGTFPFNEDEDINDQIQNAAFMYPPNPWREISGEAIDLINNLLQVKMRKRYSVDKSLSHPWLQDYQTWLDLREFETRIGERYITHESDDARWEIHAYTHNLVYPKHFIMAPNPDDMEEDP
Kind of assay: Competitive binding affinity to PRKD3 (unknown origin) at 10 uM in presence of ATP relative to control.

The target in assay [9] is Interferon-induced, double-stranded RNA-activated protein kinase (Homo sapiens, UniProt P19525). In words: Competitive binding affinity to PRKR (unknown origin) at 10 uM in presence of ATP relative to control.
Sequence of Interferon-induced, double-stranded RNA-activated protein kinase (P19525 whole entry): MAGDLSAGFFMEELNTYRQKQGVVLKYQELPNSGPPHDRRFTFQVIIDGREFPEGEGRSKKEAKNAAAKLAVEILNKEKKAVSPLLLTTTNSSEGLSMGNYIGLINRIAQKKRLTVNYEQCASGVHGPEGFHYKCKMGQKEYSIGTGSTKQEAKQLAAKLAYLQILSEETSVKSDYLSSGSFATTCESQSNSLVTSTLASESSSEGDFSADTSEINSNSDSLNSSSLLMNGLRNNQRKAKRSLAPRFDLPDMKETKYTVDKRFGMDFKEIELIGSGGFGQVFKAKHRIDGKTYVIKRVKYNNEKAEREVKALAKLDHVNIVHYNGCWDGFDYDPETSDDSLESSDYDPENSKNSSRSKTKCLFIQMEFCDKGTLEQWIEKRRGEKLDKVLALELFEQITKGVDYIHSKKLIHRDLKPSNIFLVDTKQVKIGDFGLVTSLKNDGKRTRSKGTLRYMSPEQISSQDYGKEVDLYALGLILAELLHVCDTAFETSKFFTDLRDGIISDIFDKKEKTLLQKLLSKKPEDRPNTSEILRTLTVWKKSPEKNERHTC

Sequence of Serine/threonine-protein kinase 32C (Homo sapiens) (Q86UX6 whole entry): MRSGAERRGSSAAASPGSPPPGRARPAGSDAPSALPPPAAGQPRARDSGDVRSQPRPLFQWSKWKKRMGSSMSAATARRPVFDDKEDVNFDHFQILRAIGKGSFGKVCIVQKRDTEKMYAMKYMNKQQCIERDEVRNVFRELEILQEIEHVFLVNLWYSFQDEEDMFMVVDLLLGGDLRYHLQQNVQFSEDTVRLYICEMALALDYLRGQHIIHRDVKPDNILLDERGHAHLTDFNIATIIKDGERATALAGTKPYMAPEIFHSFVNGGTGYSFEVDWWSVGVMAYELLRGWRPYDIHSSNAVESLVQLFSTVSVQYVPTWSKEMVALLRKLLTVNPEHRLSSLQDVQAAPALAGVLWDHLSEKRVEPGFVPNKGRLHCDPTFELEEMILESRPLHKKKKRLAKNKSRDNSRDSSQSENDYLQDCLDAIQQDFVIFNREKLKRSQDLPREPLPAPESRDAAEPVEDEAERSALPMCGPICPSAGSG
Sequence of Mitogen-activated protein kinase 7 (Q13164 2-816 limits assumed): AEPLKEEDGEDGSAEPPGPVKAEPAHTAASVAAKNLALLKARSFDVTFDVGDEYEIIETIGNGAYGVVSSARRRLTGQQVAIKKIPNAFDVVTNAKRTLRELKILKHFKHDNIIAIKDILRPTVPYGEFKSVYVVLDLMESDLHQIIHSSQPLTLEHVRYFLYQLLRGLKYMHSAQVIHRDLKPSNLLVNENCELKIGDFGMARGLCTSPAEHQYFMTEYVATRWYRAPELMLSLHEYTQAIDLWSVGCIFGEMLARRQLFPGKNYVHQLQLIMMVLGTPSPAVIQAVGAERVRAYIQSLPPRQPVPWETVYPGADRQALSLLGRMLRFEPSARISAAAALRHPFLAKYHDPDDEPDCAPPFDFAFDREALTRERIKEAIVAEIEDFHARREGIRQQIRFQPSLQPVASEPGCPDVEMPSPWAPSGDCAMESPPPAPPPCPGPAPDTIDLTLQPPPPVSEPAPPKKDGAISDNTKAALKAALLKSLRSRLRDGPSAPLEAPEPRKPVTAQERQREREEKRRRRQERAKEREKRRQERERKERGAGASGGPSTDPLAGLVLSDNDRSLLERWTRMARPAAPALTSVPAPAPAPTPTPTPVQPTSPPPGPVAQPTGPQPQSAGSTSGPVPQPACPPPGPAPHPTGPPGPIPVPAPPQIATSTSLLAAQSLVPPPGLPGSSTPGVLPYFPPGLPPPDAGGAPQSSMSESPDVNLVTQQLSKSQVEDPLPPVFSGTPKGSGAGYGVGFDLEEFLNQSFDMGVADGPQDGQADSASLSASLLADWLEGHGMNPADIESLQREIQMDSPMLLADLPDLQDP
Sequence of Cyclin-dependent kinase 18 (Homo sapiens) (Q07002 whole entry): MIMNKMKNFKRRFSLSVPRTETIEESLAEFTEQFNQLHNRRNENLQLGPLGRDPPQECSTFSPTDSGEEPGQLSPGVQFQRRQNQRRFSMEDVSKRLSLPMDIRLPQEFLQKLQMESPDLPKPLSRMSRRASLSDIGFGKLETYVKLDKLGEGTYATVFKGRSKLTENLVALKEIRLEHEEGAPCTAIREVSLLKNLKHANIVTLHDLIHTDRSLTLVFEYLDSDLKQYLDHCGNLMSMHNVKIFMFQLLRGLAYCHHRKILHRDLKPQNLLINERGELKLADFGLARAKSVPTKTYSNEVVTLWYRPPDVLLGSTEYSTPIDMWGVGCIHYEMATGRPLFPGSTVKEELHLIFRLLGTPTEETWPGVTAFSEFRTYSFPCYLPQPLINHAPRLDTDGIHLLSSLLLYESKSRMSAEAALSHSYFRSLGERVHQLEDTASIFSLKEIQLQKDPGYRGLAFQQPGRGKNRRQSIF
Sequence of Fibroblast growth factor receptor 4 (Homo sapiens) (P22455 22-802 limits assumed): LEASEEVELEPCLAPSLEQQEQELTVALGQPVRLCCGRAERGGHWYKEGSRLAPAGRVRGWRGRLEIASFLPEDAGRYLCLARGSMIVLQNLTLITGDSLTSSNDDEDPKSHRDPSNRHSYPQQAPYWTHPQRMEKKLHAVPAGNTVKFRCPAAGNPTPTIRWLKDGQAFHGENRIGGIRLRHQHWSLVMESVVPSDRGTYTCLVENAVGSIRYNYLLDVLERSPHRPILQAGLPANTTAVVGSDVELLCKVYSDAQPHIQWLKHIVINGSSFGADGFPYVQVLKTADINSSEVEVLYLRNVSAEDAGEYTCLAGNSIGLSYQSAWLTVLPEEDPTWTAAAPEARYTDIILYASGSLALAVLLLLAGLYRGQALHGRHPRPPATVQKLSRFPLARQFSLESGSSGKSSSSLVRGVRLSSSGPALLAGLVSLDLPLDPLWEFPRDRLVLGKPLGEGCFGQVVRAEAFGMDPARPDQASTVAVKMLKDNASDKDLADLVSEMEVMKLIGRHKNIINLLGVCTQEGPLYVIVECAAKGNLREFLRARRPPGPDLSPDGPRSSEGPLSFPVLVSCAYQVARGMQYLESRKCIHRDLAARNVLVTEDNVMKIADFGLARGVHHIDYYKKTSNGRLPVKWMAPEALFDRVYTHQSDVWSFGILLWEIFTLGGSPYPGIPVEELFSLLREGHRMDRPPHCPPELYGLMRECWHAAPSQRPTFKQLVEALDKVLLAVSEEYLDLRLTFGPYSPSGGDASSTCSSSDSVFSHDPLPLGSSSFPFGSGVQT

As for `O=C([C@H]1CC[C@H](Nc2nccc(-n3nnc4ccccc43)n2)CC1)N1CCOCC1`, the concentration for half-maximal inhibition (IC50) in assay [1] was 2000 nM.
For the compound `CS(=O)(=O)CCCOc1cccc2c1ccn2-c1ccnc(N[C@H]2CC[C@H](C(=O)N3CCC(O)CC3)CC2)n1`, the inhibition in assay [2] and in assay [3] was above 85% throughout.
On to `O[C@H]1CC[C@H](Nc2nccc(-n3ccc4ccccc43)n2)CC1`, for which the inhibition is below 50% in assay [4]; below 50% in assay [5]; 91% in [2]; below 50% in assay [3]; below 50% in assay [6]; below 50% in assay [7]. For the same compound, the inhibition in assay [8] stood at 94%; in assay [9], 95%.
As to `O[C@H]1CC[C@H](Nc2nccc(-n3ncc4ccccc43)n2)CC1`, the inhibition is below 50% in assay [4]; below 50% in [5]; 97% in assay [2]; 79% in assay [3]; below 50% in assay [6]; below 50% in assay [7]. For the same compound, the inhibition in assay [8] was found to be 96%; in assay [9], 100%.
`O[C@H]1CC[C@H](Nc2nccc(-c3n[nH]c4ccccc34)n2)CC1`: the inhibition is below 50% in assay [4], below 50% in [5] and 90% in [6].
With `N[C@H]1CC[C@H](Nc2nccc(-n3nnc4ccccc43)n2)CC1`, the IC50 in assay [1] turned out to be 360 nM.
`O[C@H]1CC[C@H](Nc2nccc(-n3nnc4ccccc43)n2)CC1`: the inhibition in [4] is below 50%; in [5], below 50%; in [2], 99%; in [3] it was 100%; in assay [6], below 50%; in assay [7], below 50%. Further, the inhibition in assay [8] and in assay [9] was 100% in each case. Besides, the 50% inhibitory concentration (IC50) in [1] is 430 nM.
